For assay [1], the target named is Human immunodeficiency virus type 1 protease (Human immunodeficiency virus 1, UniProt Q72874). Nature of the assay: Inhibitory activity against HIV protease. Put shortly:
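Enzyme inhibition constants measured against HIV-1 protease following a previously published protocol. Values are means of two determinations.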

The test system of assay [2] is MT2. Briefly: Antiviral activity against HIV1 IIIB strain in MT2 cells. Format: functional, cell-based. Put shortly:
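IC50 from inhibition of HIV-1 IIIb-induced cytopathogenicity in MT-2 cells. Assays run in duplicate; values are means of two or three determinations.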

Assay [3] deals with MT2. Briefly: Cytotoxicity against MT2 cells. Conditions: Homo sapiens. Format: functional.

In the case of `C=CCC1(N(CC(C)C)C[C@@H](O)[C@H](Cc2ccccc2)NC(=O)O[C@H]2CO[C@H]3OCC[C@H]32)C(=O)Nc2ccccc21` (stereo in doubt; 14a), in assay [1], the affinity, expressed as Ki, was 0.002 µM.
Same read-out and setting: the same measure for `O=C(N[C@@H](Cc1ccccc1)[C@H](O)CN1CCCCCC12C(=O)Nc1ccccc12)O[C@H]1CO[C@H]2OCC[C@H]21` (stereo partly specified): > 1 µM.
Still for that read-out and setting: the same measure for `C=CCCC1(N(CC=C)C[C@@H](O)[C@H](Cc2ccccc2)NC(=O)O[C@H]2CO[C@H]3OCC[C@H]32)C(=O)Nc2ccccc21` (stereo partly specified): 0.047 µM.
The same measure, in the same setting: the value for `CC(C)CCN(C[C@@H](O)[C@H](Cc1ccccc1)NC(=O)O[C@H]1CO[C@H]2OCC[C@H]21)C1(C)C(=O)Nc2ccccc21` (stereo partly specified) was 0.007 µM; that for `CC1(N(Cc2ccccc2)C[C@@H](O)[C@H](Cc2ccccc2)NC(=O)O[C@H]2CO[C@H]3OCC[C@H]32)C(=O)Nc2ccccc21` (stereo partly specified) was 0.026 µM.
With `CC(C)CN(C[C@@H](O)[C@H](Cc1ccccc1)NC(=O)O[C@H]1CO[C@H]2OCC[C@H]21)C1(C)C(=O)Nc2ccccc21` (stereo in doubt; 3a), in the assay on MT2 [2] (Homo sapiens, IIIB, MT2), the IC50 came out at 0.3 µM. Also, affinity in assay [1] was put at a Ki of 0.006 µM. Moreover, the cytotoxic concentration (CC50) with MT2 [3] was > 10 µM.
For `O=C(N[C@@H](Cc1ccccc1)[C@H](O)CN1CC=CCCC12C(=O)Nc1ccccc12)O[C@H]1CO[C@H]2OCC[C@H]21` (stereo partly specified), the Ki in assay [1] is > 1 µM.
`CC(C)CN(C[C@@H](O)[C@H](Cc1ccccc1)NC(=O)O[C@H]1CO[C@H]2OCC[C@H]21)C1(C)C(=O)Nc2ccccc21` (stereo in doubt; 3b): half-maximal inhibition with MT2 [2] (mt2) (IC50) was put at 0.48 µM. The compound further displayed a Ki in assay [1] of 0.003 µM.
In assay [1], `C=CCC1(N(CC(C)C)C[C@@H](O)[C@H](Cc2ccccc2)NC(=O)O[C@H]2CO[C@H]3OCC[C@H]32)C(=O)Nc2ccccc21` (stereo in doubt; 14b) gave a Ki of 0.007 µM.
Take `COc1ccc2c(c1)C(C)(N(CC(C)C)C[C@@H](O)[C@H](Cc1ccccc1)NC(=O)O[C@H]1CO[C@H]3OCC[C@H]31)C(=O)N2` (stereo in doubt; 15b): the inhibition constant (Ki) in assay [1] is 0.13 µM. This Ki lies about 19-fold higher than the previous one.
On the same count and under the same terms, the value for `COc1ccc2c(c1)C(C)(N(CC(C)C)C[C@@H](O)[C@H](Cc1ccccc1)NC(=O)O[C@H]1CO[C@H]3OCC[C@H]31)C(=O)N2` (stereo in doubt; 15a) was 0.102 µM.
Regarding `CC(C)(C)NC(=O)[C@@H]1C[C@@H]2CCCC[C@@H]2CN1C[C@@H](O)[C@H](Cc1ccccc1)NC(=O)[C@H](CC(N)=O)NC(=O)c1ccc2ccccc2n1` [SAQUINAVIR], the IC50 in the assay with MT2 [2] (Homo sapiens, IIIB, MT2) stood at 0.005 µM. Also, the CC50 with MT2 [3] is > 10 µM.
As for `O=C(N[C@@H](Cc1ccccc1)[C@H](O)CN1CCCCC12C(=O)Nc1ccccc12)O[C@H]1CO[C@H]2OCC[C@H]21` (stereo partly specified), in assay [1], the Ki was > 1 µM.
The same measure, in the same setting: the value for `O=C(N[C@@H](Cc1ccccc1)[C@H](O)CN1CC=CCC12C(=O)Nc1ccccc12)O[C@H]1CO[C@H]2OCC[C@H]21` (stereo partly specified) was 0.126 µM; that for `C=CCN(C[C@@H](O)[C@H](Cc1ccccc1)NC(=O)O[C@H]1CO[C@H]2OCC[C@H]21)C1(CC=C)C(=O)Nc2ccccc21` (stereo partly specified) was 0.005 µM; that for `CC(C)CN(C[C@@H](O)[C@H](Cc1ccccc1)NC(=O)O[C@H]1CO[C@H]2OCC[C@H]21)C1(C)C(=O)N(C)c2ccccc21` (stereo in doubt; 16a) was 0.042 µM.
With `CC(C)CN(C[C@@H](O)[C@H](Cc1ccccc1)NC(=O)O[C@H]1CO[C@H]2OCC[C@H]21)C1(C)C(=O)N(C)c2ccccc21` (stereo in doubt; 16b), in assay [1], the Ki is 0.06 µM. This Ki and that of the compound before are within 1.5-fold of each other.

What is called Ki is the dissociation constant of the complex between target and ligand, obtained from inhibition or displacement. A lower Ki goes with a stronger hold on the target. For orientation: IC50 means the midpoint of a concentration-inhibition curve. Read a low IC50 as higher potency. As usually defined, the CC50 is the concentration that lowers cell viability or growth by half. A higher CC50 goes with lower toxicity to the cells.

These data come from ChEMBL document CHEMBL1146139, “Design and synthesis of novel HIV-1 protease inhibitors incorporating oxyindoles as the P2'-ligands” (Bioorg Med Chem Lett, 2006).
